Measured values reported in publication PMC5704914 (Biochemistry, 2017).
“Also recorded” adds a separate entry of the source.

Columns and labels:
[1] = tested on: surface expression of CaV1.2 (α11.2) in HEK293T/17 cells; assay: Cell surface biotinylation of HA-tagged α11.2 in HEK293T/17 cells; format: cell-based, rat; conditions: NeutrAvidin pull-down, immunoblot, normalized to WT; N=7–13
In short: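 HEK293T/17 cells co-transfected 1:1:1 (calcium phosphate) with α2δ1, β2a and WT or mutant CFP-HA-α11.2; medium changed at 7 h, Accutase-detached at 22 h, >95% trypan-blue-negative. 6×10^6 cells surface-labelled with 0.4 mg/mL sulfo-NHS-LC-biotin, 30 min on ice, pH 7.8; glycine-quenched, RIPA-lysed. 250 μg lysate on NeutrAvidin beads, 2 h, 4°C. Immunoblot for HA, loop II/III, GAPDH and α-tubulin; ECL exposures kept linear.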

apoCaM = apoCaM (Homo sapiens, UniProt P0DP23); assay: Fluorescence polarization, binding of IQ domain-derived peptides to apoCaM; conditions: FP assay, relative to WT peptide
In short: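 Wild-type or mutant α11.2 IQ peptides (AAs 1644-1668), N-terminally fluorescein-labelled, at 1 μM final, were mixed with twofold serial dilutions of untagged purified apoCaM starting from 100 μM. Polarization was read after ≥45 min (ex 485/20, em 528/20) and normalized to fractional binding. Kd came from fitting Y = B*X/(Kd + X); error bars are SD.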

CaV1.2 = assay: Whole-cell Ba2+ current recording in HEK293T/17 cells; format: cell-based, rat α11.2, rat β2a, rabbit α2δ1; conditions: for Erev (equilibrium/reversal potential) / Gmax (maximum conductance) / V1/2 (half-activation voltage): Boltzmann IV fit; for Erev (equilibrium/reversal potential) / Gmax (maximum conductance) / V1/2 (half-activation voltage) / current density relative to WT: N=6–7; for V1/2 (half-activation voltage): *** p<0.001 vs WT; for current density relative to WT: at 20 mV, ANOVA, Tukey and Bonferroni; for shift of V1/2 relative to WT: shift towards more depolarized levels
In short: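 HEK293T/17 cells on poly-L-lysine coverslips were transfected 1:1:1 with β2a, α2δ1 and HA/CFP-tagged WT or mutant α11.2 (Lipofectamine 2000). Whole-cell Ba2+ currents were taken 48–72 h later from CFP-positive cells, held at −70 mV and stepped from −40 to +80 mV in 10 mV increments, with P/4 leak subtraction. Currents were capacitance-normalized, I–V curves Boltzmann-fitted, and data given as mean ± S.E.M. (ANOVA, Tukey/Bonferroni). Cells came from ≥3 independent transfections.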

[2] = tested on: surface expression of CaV1.2 (α11.2) in HEK293T/17 cells; assay: Flow cytometry of surface anti-HA staining of α11.2 in HEK293T/17 cells; format: cell-based, rat; conditions: N=5–7; for reduction in surface labeling of HA-epitope: relative to WT channel labeling
In short: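 HEK293T/17 cells were co-transfected 1:1:1 with α2δ1, β2a and CFP-HA-α11.2 (HA in the domain II S5-H5 extracellular loop) by calcium phosphate, with medium changed at 7 h. At 22 h, Accutase-detached, trypan-blue-counted live cells (6×10^6) were stained on ice for 1 h in the dark ± 2.5 μg/mL Alexa 647 anti-HA, then given 1 μg/mL PI. 50,000 PI-negative singlets were collected; HA-positive percentage of CFP-positive cells was normalized to WT.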

[3] = tested on: L-type Ca^2+ channels at the surface of hippocampal pyramidal neurons; conditions: chelating intracellular Ca^2+, ref [27]; cited from earlier work
L-type channel = conditions: ref [71], [72]; cited from earlier work

Compound | surface expression by biotinylation relative to WT [1] | effect of mutation on apoCaM binding (apoCaM) | Erev (equilibrium/reversal potential) (CaV1.2) [mV] | Gmax (maximum conductance) (CaV1.2) | V1/2 (half-activation voltage) (CaV1.2) | current density relative to WT (CaV1.2) | percentage of anti-HA and CFP co-positive events relative to WT ([2]; PI-negative, CFP-positive cells, normalized to WT) | shift of V1/2 relative to WT (CaV1.2) | reduction in surface labeling of HA-epitope [2] | prevalence of L-type Ca2+ channels at the surface [3] | behavioral effect (L-type channel)
Q1655A: fluorescein-labeled α11.2 IQ domain peptide (AAs 1644-1668), Q1655A mutant | did not exhibit statistically significant differences | did not affect apoCaM binding | 67.2 ± 2.7 | 0.25 ± 0.02 | −2.6 ± 1.6 mV | did not show a significant reduction | not observed | – | – | – | –
I1654A: fluorescein-labeled α11.2 IQ domain peptide (AAs 1644-1668), I1654A mutant | significant decreases in surface expression | affected apoCaM binding; also recorded: reduced binding affinity to apoCaM | 75.7 ± 1.7 | 0.15 ± 0.01 | 11.2 ± 1.5*** mV | significantly reduced current density | – | quite pronounced and significant | ~ 35% | – | –
O=C(O)CN(CC(=O)O)c1ccccc1OCCOc1ccccc1N(CC(=O)O)CC(=O)O [BAPTA] | – | – | – | – | – | – | – | – | – | increased the prevalence of L-type Ca^2+ channels at the surface | –
F1648A: fluorescein-labeled α11.2 IQ domain peptide (AAs 1644-1668), F1648A mutant | did not exhibit statistically significant differences | did not affect apoCaM binding | 73.5 ± 1.7 | 0.26 ± 0.02 | 3.0 ± 1.5 mV | did not show a significant reduction | – | – | – | – | –
K1647A: fluorescein-labeled α11.2 IQ domain peptide (AAs 1644-1668), K1647A mutant | significant decreases in surface expression | – | 69.2 ± 1.3 | 0.09 ± 0.01 | 1.1 ± 1.4 mV | significantly reduced current density | – | did not reach statistical significance | ~ 35% | – | –
COC(=O)C1=C(C)NC(C)=C([N+](=O)[O-])C1c1ccccc1C(F)(F)F (stereo not drawn) [BayK8644] | – | – | – | – | – | – | – | – | – | – | depressant-like behavior
Y1649A: fluorescein-labeled α11.2 IQ domain peptide (AAs 1644-1668), Y1649A mutant | significant decreases in surface expression | – | 66.5 ± 2.9 | 0.08 ± 0.01 | – | significantly reduced current density | – | quite pronounced and significant | ~ 35% | – | –
